According to ChEMBL document CHEMBL4390654, “Microwave-assisted solid-phase synthesis of antisense acpP peptide nucleic acid-peptide conjugates active against colistin- and tigecycline-resistant E. coli and K. pneumoniae” (Eur J Med Chem, 2019):
Numbered stars: 1 amine (or outer) side, 2 acyl side, 3 side chain; on linkers, the order of the positions; unused ones are H or OH. Bridge positions count the residues as written; N and C are the ends. Square brackets hold non-standard residues; d marks the D form. Peptide text beside a SMILES is read from it. I, II: the chains in the order shown. * marks the point of attachment. X3 = CC[C@H](C)[C@@H](C(=O)*)N(C(=O)[C@H](CCCNC(=N)N)NC(=O)CCCCCNC(=O)[C@@H](N)CCCNC(=N)N)C(=O)[C@H](CCCNC(=N)N)NC(=O)CCCCCNC(=O)[C@@H](N)CCCNC(=N)N; Succinimide(1-C2H4CO,3-yl) = O=C1CC([*:1])C(=O)N1CCC(=O)[*:2]; X2 = O=C(OCCOCCN[*:1])[*:2]; Ahx = NCCCCCC(=O)O

Assays:
Escherichia coli [1] = assay: Antibacterial activity against multi-drug resistant Escherichia coli NMI 3548/14 assessed as reduction in microbial growth incubated for 20 hrs; type: functional; details: NMI 3548/14, 20 h
In short: (§1)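 Broth microdilution MIC (modified Hancock protocol) in non-binding polystyrene plates. Inoculum ~2 × 10^5 CFU/mL in Mueller-Hinton broth with Mg²⁺ and Ca²⁺ at 4 mg/L each. Compounds dissolved in water, diluted in 0.01% acetic acid/0.2% BSA (final), added as 10× stocks. Covered plates incubated 20 h at 35 °C (± 2 °C) with 220 rpm circular shaking before MIC read.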

Staphylococcus aureus = assay: Antibacterial activity against Staphylococcus aureus ATCC 29213 assessed as reduction in microbial growth incubated for 20 hrs; type: functional; details: ATCC 29213, 20 h
In short: (§2)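 Broth microdilution MIC after a modified Hancock protocol for cationic peptides, in non-binding polystyrene plates. Inoculum ~2 × 10^5 CFU/mL in Mueller-Hinton broth with Mg²⁺ and Ca²⁺ at 4 mg/L each. Compounds dissolved in water, diluted in 0.01% acetic acid, 0.2% BSA (final), added as 10× aliquots. Covered plates incubated 20 h at 35 °C (± 2 °C) with shaking at 220 rpm. MIC read as lowest inhibiting concentration.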

Klebsiella pneumoniae [2] = assay: Antibacterial activity against multi-drug resistant Klebsiella pneumoniae NMI 3081/09 assessed as reduction in microbial growth incubated for 20 hrs; type: functional; details: NMI 3081/09, 20 h; in short: as §1
[3] = Hemolytic activity against RBC (unknown origin) at 100 uM; type: ADME, cell-based, Erythrocyte; details: red blood cells (erythrocytes); read-out: Activity
Pseudomonas aeruginosa = assay: Antibacterial activity against Pseudomonas aeruginosa PAO1 assessed as reduction in microbial growth incubated for 20 hrs; type: functional; details: PAO1, 20 h; in short: as §2
Klebsiella pneumoniae [4] = assay: Antibacterial activity against Klebsiella pneumoniae ATCC 13883 assessed as reduction in microbial growth incubated for 20 hrs; type: functional; details: ATCC 13883, 20 h; in short: as §2
Escherichia coli [5] = assay: Antibacterial activity against Escherichia coli ATCC 25922 assessed as reduction in microbial growth incubated for 20 hrs; type: functional; details: ATCC 25922, 20 h; in short: as §1
Escherichia coli [6] = assay: Antibacterial activity against Escherichia coli lacking a functional SbmA assessed as reduction in microbial growth incubated for 20 hrs; in short: as §2
Acinetobacter baumannii = assay: Antibacterial activity against Acinetobacter baumannii ATCC 19606 assessed as reduction in microbial growth incubated for 20 hrs; type: functional; details: ATCC 19606 = CIP 70.34 = JCM 6841, 20 h; in short: as §2
Escherichia coli [7] = assay: Antibacterial activity against multi-drug resistant Escherichia coli NMI 3898/15 assessed as reduction in microbial growth incubated for 20 hrs; type: functional; details: NMI 3898/15, 20 h; in short: as §1
Klebsiella pneumoniae [8] = assay: Antibacterial activity against multi-drug resistant Klebsiella pneumoniae NMI 2697/14 assessed as reduction in microbial growth incubated for 20 hrs; type: functional; details: NMI 2697/14, 20 h; in short: as §1

SMILES	MIC (Escherichia coli [1]) [µg/mL]	MIC (Staphylococcus aureus) [µg/mL]	MIC (Klebsiella pneumoniae [2]) [µg/mL]	hemolysis at 100 µM [3] [%]	MIC (Pseudomonas aeruginosa) [µg/mL]	MIC (Klebsiella pneumoniae [4]) [µg/mL]	MIC (Escherichia coli [5]) [µg/mL]	MIC (Escherichia coli [6]) [µg/mL]	MIC (Acinetobacter baumannii) [µg/mL]	MIC (Escherichia coli [7]) [µg/mL]	MIC (Klebsiella pneumoniae [8]) [µg/mL]
CC[C@H](C)[C@H](NC(=O)[C@@H]1CCCN1C(=O)[C@H](CCCNC(=N)N)NC(=O)[C@@H]1CCCN1C(=O)[C@H](Cc1cnc[nH]1)NC(=O)[C@H](CO)NC(=O)[C@@H](NC(=O)[C@@H]1CCCN1C(=O)[C@H](CCCNC(=N)N)NC(=O)[C@@H]1CCCN1C(=O)[C@H](CO)NC(=O)[C@H](Cc1ccc(O)cc1)NC(=O)[C@@H]1CCCN1C(=O)[C@H](CCCNC(=N)N)NC(=O)[C@@H]1CCCN1C(=O)[C@H](CCCNC(=N)N)NC(=O)CCCCCNC(=O)[C@@H](N)CCCNC(=N)N)[C@@H](C)O)C(=O)N[C@@H](CCCNC(=N)N)C(=O)N[C@H](C(=O)N[C@@H](CS)C(=O)N[C@H](C(=O)N[C@@H](CS)C(=O)N[C@H](C(=O)N[C@H](C(=O)N[C@@H](C)C(=O)N[C@@H](CS)C(=O)N[C@@H](C)C(=O)N[C@@H](CS)C(=O)N[C@H](C(N)=O)[C@@H](C)O)[C@@H](C)O)[C@@H](C)O)[C@@H](C)O)C(C)C (H-R[Ahx]RPRPYSPRPTSHPRPIRVCTCTTACACT-NH2)	> 64	> 64	8 to 16	< 1	> 64	64	> 64	> 64	> 64	> 64	> 64
CC[C@@H](C)[C@@H](NC(=O)[C@@H](CCCCN)NC(=O)[C@@H]([C@H](C)CC)N(C(=O)[C@@H](CCCNC(=N)N)NC(=O)CCCCCNC(=O)[C@H](N)CCCNC(=N)N)C(=O)[C@@H](CCCNC(=N)N)NC(=O)CCCCCNC(=O)[C@H](N)CCCNC(=N)N)C(=O)N[C@H](CC(C)C)C(=O)N[C@H](Cc1ccccc1)C(=O)N[C@H](CCC(N)=O)C(=O)N[C@H](CC(N)=O)C(=O)N[C@H](CCCNC(=N)N)C(=O)N[C@H](CCCNC(=N)N)C(=O)N[C@H](CCSC)C(=O)N[C@H](CCCCN)C(=O)N[C@H](Cc1c[nH]c2ccccc12)C(=O)N[C@H](CCCCN)C(=O)N[C@H](CCCCN)C(=O)N[C@H](CSC1CC(=O)N(CCC(=O)NCCOCCOC(=O)N[C@H](CS)C(=O)N[C@@H](C(=O)N[C@H](CS)C(=O)N[C@H](C)C(=O)N[C@@H](C(=O)N[C@H](C)C(=O)N[C@H](CS)C(=O)N[C@@H](C(=O)N[C@H](CS)C(=O)N[C@@H](C(N)=O)[C@H](C)O)[C@H](C)O)[C@H](C)O)[C@H](C)O)C1=O)C(N)=O (stereo partly specified)	8	32	16	1.6	8	16	8	8	4	8	64
CC[C@@H](C)[C@@H](NC(=O)[C@H]1CCCN1C(=O)[C@@H](CCCNC(=N)N)NC(=O)[C@H]1CCCN1C(=O)[C@@H](Cc1cnc[nH]1)NC(=O)[C@@H](CO)NC(=O)[C@H](NC(=O)[C@H]1CCCN1C(=O)[C@@H](CCCNC(=N)N)NC(=O)[C@H]1CCCN1C(=O)[C@@H](CO)NC(=O)[C@@H](Cc1ccc(O)cc1)NC(=O)[C@H]1CCCN1C(=O)[C@@H](CCCNC(=N)N)NC(=O)[C@H]1CCCN1C(=O)[C@@H](CCCNC(=N)N)NC(=O)CCCCCNC(=O)[C@H](N)CCCNC(=N)N)[C@H](C)O)C(=O)N[C@H](CCCNC(=N)N)C(=O)N[C@@H](C(N)=O)C(C)C	> 64	> 64	> 64	< 1	> 64	> 64	> 64	> 64	> 64	> 64	> 64
CC[C@H](C)[C@H](NC(=O)[C@@H]1CCCN1C(=O)[C@H](CCCNC(=N)N)NC(=O)[C@@H]1CCCN1C(=O)[C@H](Cc1cnc[nH]1)NC(=O)[C@H](CO)NC(=O)[C@@H](NC(=O)[C@@H]1CCCN1C(=O)[C@H](CCCNC(=N)N)NC(=O)[C@@H]1CCCN1C(=O)[C@H](CO)NC(=O)[C@H](Cc1ccc(O)cc1)NC(=O)[C@@H]1CCCN1C(=O)[C@H](CCCNC(=N)N)NC(=O)[C@@H]1CCCN1C(=O)[C@H](CCCNC(=N)N)NC(=O)CCCCCNC(=O)[C@@H](N)CCCNC(=N)N)[C@@H](C)O)C(=O)N[C@@H](CCCNC(=N)N)C(=O)N[C@H](C(N)=O)C(C)C	32 to 64	> 64	> 64	< 1	> 64	> 64	> 64	> 64	64	32 to 64	> 64
CC[C@H](C)[C@H](NC(=O)[C@H](CCCCN)NC(=O)[C@H]([C@@H](C)CC)N(C(=O)[C@H](CCCNC(=N)N)NC(=O)CCCCCNC(=O)[C@@H](N)CCCNC(=N)N)C(=O)[C@H](CCCNC(=N)N)NC(=O)CCCCCNC(=O)[C@@H](N)CCCNC(=N)N)C(=O)N[C@@H](CC(C)C)C(=O)N[C@@H](Cc1ccccc1)C(=O)N[C@@H](CCC(N)=O)C(=O)N[C@@H](CC(N)=O)C(=O)N[C@@H](CCCNC(=N)N)C(=O)N[C@@H](CCCNC(=N)N)C(=O)N[C@@H](CCSC)C(=O)N[C@@H](CCCCN)C(=O)N[C@@H](Cc1c[nH]c2ccccc12)C(=O)N[C@@H](CCCCN)C(=O)N[C@@H](CCCCN)C(=O)N[C@@H](CSC1CC(=O)N(CCC(=O)NCCOCCOC(=O)N[C@@H](CS)C(=O)N[C@H](C(=O)N[C@@H](CS)C(=O)N[C@H](C(=O)N[C@H](C(=O)N[C@@H](C)C(=O)N[C@@H](CS)C(=O)N[C@@H](C)C(=O)N[C@@H](CS)C(=O)N[C@H](C(N)=O)[C@@H](C)O)[C@@H](C)O)[C@@H](C)O)[C@@H](C)O)C1=O)C(N)=O (stereo partly specified) (I: X3-KILFQNRRMKWKKC-NH2 / II: [X2]CTCTTACACT-NH2; linker I:14-II:N via Succinimide(1-C2H4CO,3-yl))	4 to 8	> 64	8 to 16	< 1	32	64	32	32	16	16	16 to 32
CC[C@H](C)[C@H](NC(=O)[C@H](CCCCN)NC(=O)[C@H]([C@@H](C)CC)N(C(=O)[C@H](CCCNC(=N)N)NC(=O)CCCCCNC(=O)[C@@H](N)CCCNC(=N)N)C(=O)[C@H](CCCNC(=N)N)NC(=O)CCCCCNC(=O)[C@@H](N)CCCNC(=N)N)C(=O)N[C@@H](CC(C)C)C(=O)N[C@@H](Cc1ccccc1)C(=O)N[C@@H](CCC(N)=O)C(=O)N[C@@H](CC(N)=O)C(=O)N[C@@H](CCCNC(=N)N)C(=O)N[C@@H](CCCNC(=N)N)C(=O)N[C@@H](CCSC)C(=O)N[C@@H](CCCCN)C(=O)N[C@@H](Cc1c[nH]c2ccccc12)C(=O)N[C@@H](CCCCN)C(=O)N[C@@H](CCCCN)C(=O)N[C@@H](CSC1CC(=O)N(CCC(=O)NCCOCCOC(=O)N[C@@H](CS)C(=O)N[C@H](C(=O)N[C@@H](CS)C(=O)N[C@@H](C)C(=O)N[C@H](C(=O)N[C@@H](C)C(=O)N[C@@H](CS)C(=O)N[C@H](C(=O)N[C@@H](CS)C(=O)N[C@H](C(N)=O)[C@@H](C)O)[C@@H](C)O)[C@@H](C)O)[C@@H](C)O)C1=O)C(N)=O (stereo partly specified)	16 to 32	> 64	> 64	< 1	32 to 64	2 to 4	8	8 to 16	16	32 to 64	> 64
